Test results from ChEMBL document CHEMBL1125656, “Novel indole-2-carboxylates as ligands for the strychnine-insensitive N-methyl-D-aspartate-linked glycine receptor” (J Med Chem, 1991).

biological target: Glutamate NMDA receptor; assay: Inhibition of strychnine-insensitive [3H]glycine binding to the N-methyl-D-aspartate glutamate receptor of synaptic plasma membranes(SPM) prepared from rat forebrain; assay type: cell-free
In short: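 Rat forebrain synaptic plasma membranes (male Sprague-Dawley, 30–45 days old), Triton X-100-washed; 0.2–0.4 mg incubated with 10 nM [3H]glycine and a range of compound concentrations in triplicate, in 50 mM Tris/acetate pH 7.4, for 10 min at 2 °C. Bound ligand separated by centrifugation (12000g, 15 min, 4 °C) or GF/B filtration, then scintillation counted. Nonspecific binding set with 100 μM glycine. Ki derived by logit-log analysis.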

Row | Ki [µM] | Compound
1 | > 100 | O=C(O)Cc1c(C(=O)O)oc2ccccc12
2 | > 100 | O=C(O)c1cc2cc(Br)ccc2[nH]1
3 | > 30 | CN(C)CCNC(=O)Cc1c(C(=O)NCCN(C)C)[nH]c2cc(Cl)ccc12
4 | > 30 | O=C(O)C1Cc2ccccc2N1 (stereo not given)
5 | 0.47 | CCCNC(=O)Cc1c(C(=O)O)[nH]c2cc(Cl)ccc12
6 | 1.61 | O=C(O)Cc1c(C(=O)O)[nH]c2cc(Cl)ccc12
7 | > 100 | Cc1ccc2[nH]c(C(=O)O)cc2c1
8 | > 30 | O=C(O)c1cc2c(OCc3ccccc3)cccc2[nH]1
9 | > 100 | Cn1c(C(=O)O)c(CC(=O)O)c2ccccc21
10 | > 30 | CCOC(=O)Cc1c(C=O)[nH]c2cc(Cl)ccc12
11 | > 100 | O=C(O)CCCc1c(C(=O)O)[nH]c2ccccc12
12 | > 100 | O=C(O)c1[nH]c2cc(Cl)ccc2c1O
13 | 10.9 | O=C(O)Cc1c(C(=O)O)[nH]c2ccc(Cl)cc12
14 | > 100 | COc1ccc2[nH]c(C(=O)O)cc2c1
15 | 8.25 | CCOCCc1c(C(=O)O)[nH]c2cc(Cl)ccc12
16 | > 100 | O=C(O)c1cc2c(C(=O)O)cccc2[nH]1
17 | > 100 | CCC(C(=O)O)c1c(C(=O)O)[nH]c2ccccc12 (stereo not given)
18 | > 100 | O=C(O)c1[nH]c2ccccc2c1CO
19 | > 30 | O=C(O)c1[nH]c2ccccc2c1CCO
20 | > 30 | O=C(O)CC1c2ccccc2OC1C(=O)O (stereo not given)
21 | > 100 | O=C(O)Cc1cc2ccccc2nc1C(=O)O
22 | 3.85 | CC(C)OC(=O)Cc1c(C(=O)O)[nH]c2cc(Cl)ccc12

Row | Ki [µM] | Compound
23 | 75.1 | O=C1Cc2c([nH]c3cc(Cl)ccc23)C(=O)O1
24 | 0.68 | CCOC(=O)Cc1c(C(=O)O)[nH]c2cc(Cl)ccc12
25 | 0.63 | O=C(Cc1c(C(=O)O)[nH]c2cc(Cl)ccc12)NCCc1ccccc1
26 | > 100 | O=C(O)CCc1c(C(=O)O)[nH]c2ccccc12
27 | 6.8 | CCCOC(=O)Cc1c(C(=O)O)[nH]c2cc(Cl)ccc12
28 | > 30 | CN(C)CCCNC(=O)Cc1c(C(=O)O)[nH]c2cc(Cl)ccc12
29 | 1.18 | NC(=O)Cc1c(C(=O)O)[nH]c2cc(Cl)ccc12
30 | > 100 | O=C(O)CCCCc1c(C(=O)O)[nH]c2ccccc12
31 | > 100 | CCOC(=O)Cc1c(C(=O)OCCCN(C)C)[nH]c2cc(Cl)ccc12
32 | > 30 | O=C(O)Cc1c(C(=O)O)[nH]c2c(Cl)cccc12
33 | > 30 | Cc1cc2c(CC(=O)O)c(C(=O)O)[nH]c2cc1Cl
34 | 14.1 | O=C(O)Cc1c(C(=O)O)[nH]c2ccc(F)cc12
35 | > 30 | CCOC(=O)Cc1c(CO)[nH]c2cc(Cl)ccc12
36 | > 30 | O=C(O)c1cc2c(O)cccc2[nH]1
37 | > 30 | O=C(O)Cc1c(CO)[nH]c2cc(Cl)ccc12
38 | 10.3 | O=C(Cc1c(C(=O)O)[nH]c2cc(Cl)ccc12)NCCO
39 | 29.6 | CC(=O)Cc1c(C(=O)O)[nH]c2ccccc12
40 | > 30 | CN(C)C(=O)Cc1c(C(=O)O)[nH]c2cc(Cl)ccc12
41 | 29.2 | O=C(O)Cc1c(C(=O)O)[nH]c2ccc(Br)cc12
42 | > 100 | O=C(O)c1cc2cc(Cl)ccc2[nH]1 [5-CHLOROINDOLE-2-CARBOXYLIC ACID]
43 | > 100 | O=C(O)c1cc2ccccc2[nH]1 [INDOLE-2-CARBOXYLIC ACID]

Row | Compound | Ki [µM]
44 | O=C(O)c1cc2cc(F)ccc2[nH]1 [5-FLUOROINDOLE-2-CARBOXYLIC ACID] | 91

biological target: Glutamate NMDA receptor; assay: Inhibition of strychnine-insensitive [3H]MK-801 binding to the N-methyl-D-aspartate glutamate receptor of synaptic plasma membranes(SPM) prepared from rat forebrain; assay type: cell-free
In short: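 Membranes treated with 0.04% v/v Triton X-100 and washed extensively in 50 mM Tris acetate pH 7.4. SPM (0.2–0.4 mg) incubated with 5 nM [3H]MK-801, 10 nM L-glutamate and test compound in the same buffer for 30 min at 25 °C. Samples filtered on 0.05% polyethylenimine-treated GF/B filters and washed four times with cold buffer. Filters scintillation counted; nonspecific binding set with 60 μM MK-801.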

Row | IC50 [µM] | Compound
45 | 6.8 | O=C(O)Cc1c(C(=O)O)[nH]c2cc(Cl)ccc12
